# Laboratory results taken from publication PMC11005929 (Diabetes, Metabolic Syndrome and Obesity, 2024).
# How the values were obtained:
# DIO mice = assay: Repeated administration in diet-induced obesity; format: in vivo, mouse; settings: s.c. once daily (DR10627 3, 10, 30 nmol/kg; liraglutide 80 nmol/kg)
# In short: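 Male C57BL/6 mice, 7 weeks old, kept 11 weeks on a 60% kcal fat diet; those at 42.2–48.7 g were randomised (n=10/group). Standard-diet mice served as normal controls. Dosed s.c. once daily at 5 mL/kg for 57 days. Body weight and food intake were recorded after dosing, and weight change and cumulative intake were calculated. Mean ± SD.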
# db/db mice = assay: Glucose-lowering effect of repeated administration in db/db mice; format: in vivo, mouse
# [1] = tested on: non-diabetic participants; settings: 2-year treatment, SCALE trials; cited from earlier work
# [2] = Phase 3 trial; cited from earlier work
Molecule,body weight from D5 to D57 compared to the vehicle (DIO mice),"blood glucose level before administration on D28 (db/db mice; 50 nmol/kg s.c. once daily, n=10, mean ± SD, vehicle 33.6 ± 6.4) [mM]","blood glucose levels after treatment on D1 (db/db mice; first s.c. dose (DR10627 2, 6, 18 nmol/kg; liraglutide 50 nmol/kg))",weight loss [1],rate of antitaspoglutide antibodies detection [2] [%]
CCCCCCCCCCCCCCCC(=O)N[C@@H](CCC(=O)NCCCC[C@H](NC(=O)[C@H](C)NC(=O)[C@H](C)NC(=O)[C@H](CCC(N)=O)NC(=O)CNC(=O)[C@H](CCC(=O)O)NC(=O)[C@H](CC(C)C)NC(=O)[C@H](Cc1ccc(O)cc1)NC(=O)[C@H](CO)NC(=O)[C@H](CO)NC(=O)[C@@H](NC(=O)[C@H](CC(=O)O)NC(=O)[C@H](CO)NC(=O)[C@@H](NC(=O)[C@H](Cc1ccccc1)NC(=O)[C@@H](NC(=O)CNC(=O)[C@H](CCC(=O)O)NC(=O)[C@H](C)NC(=O)[C@@H](N)Cc1c[nH]cn1)[C@@H](C)O)[C@@H](C)O)C(C)C)C(=O)N[C@@H](CCC(=O)O)C(=O)N[C@@H](Cc1ccccc1)C(=O)N[C@H](C(=O)N[C@@H](C)C(=O)N[C@@H](Cc1c[nH]c2ccccc12)C(=O)N[C@@H](CC(C)C)C(=O)N[C@H](C(=O)N[C@@H](CCCNC(=N)N)C(=O)NCC(=O)N[C@@H](CCCNC(=N)N)C(=O)NCC(=O)O)C(C)C)[C@@H](C)CC)C(=O)O [liraglutide],significantly reduced,27.0 ± 3.9,decreased significantly,5–10%,
taspoglutide,,,,,49
